# Screening data deposited in PubChem by several laboratories.
# In the library only some 2.6% were active in any assay of this set; here they are far more common.
# RanGTP-Imp inh: inhibitors of RanGTP-importin-beta interaction, primary screen, biochemical, FRET, CFP-Ran, YFP-importin-beta, homogeneous | cell-free CFP-Ran/YFP-importin-beta FRET ratio | inhibition, % (test concentration not listed) | 300,000 tested, 1.1% active;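 active = more than half of the replicate wells show a fall in the fluorescence ratio signal beyond about 16%, limit read from the data, passing the limit was not always enough; inconclusive = exactly half of the replicate wells pass the set limit; inactive = fewer than half of replicates pass the limit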;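 also: 0% = DMSO wells and 100% = Ran loaded with GDP instead of GTP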
# IMP-1 inh-1: inhibitors of Pseudomonas aeruginosa IMP-1 metallo-beta-lactamase. 290,000 tested, 0.45% active. inhibition, % at 5.6 µM. AID 1556. purified IMP-1, nitrocefin hydrolysis, epi-absorbance fluorescence;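 active = inhibition above the mean plus 3 SD of all compounds in the same screening run, cut at about 4.5% in these data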;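 also: 0% = IMP-1 with DMSO and 100% = DMSO wells lacking enzyme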
#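 System: Purified IMP-1 | Read-out basis: Percent enzyme inhibition | Controls: IMP-1 with DMSO as 0%, enzyme-free DMSO as 100% | Replicates: One well per compound | Doses: 5.6 µM nominal single concentration | Detection: Epi-absorbance fluorescence, 480 nm excitation, 530 nm emission | Incubation: 25 °C, 15 min preincubation, 25 min reaction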
# VIM-2 inh: blocks Pseudomonas aeruginosa VIM-2 metallo-beta-lactamase; inhibition, % at 5.6 µM; 290,000 tested, 0.89% active; purified VIM-2, nitrocefin hydrolysis, epi-absorbance fluorescence; AID 1527;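 active = inhibition above the mean of all tested compounds plus 3 SD, cutoff set per screening run, cut at about 7.5% in these data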;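 also: red hydrolysis product quenches plate fluorescence so inhibitors raise well fluorescence; 0% = enzyme with DMSO and 100% = DMSO without enzyme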
# Runt-CBFb FRET: Runt domain-CBFb interaction inhibition | Q01196+Q13951 | Cerulean-Runt/Venus-CBFb FRET ratio 530/480, 1 h | inhibition, % at 20 µM | 220,000 tested, 0.46% active | AID 1496;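 active = inhibition over about 50% at 20 µM in the single-dose screen, limit read from the data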;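 also: 0% = DMSO wells and 100% = excess unlabeled CBFb competitor control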
#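 Assay system: Cerulean-tagged RUNX1 Runt domain (FRET donor) fusion protein / Amount: 100 nM each of Venus-CBFb and Cerulean-Runt domain / Medium: Tris buffer pH 7.5 with salts and BSA / Also added: Venus-CBFb 100 nM / Schedule: 1 h complex formation plus 1 h compound treatment, room temperature / Signal: FRET fluorescence / Read-out: loss of energy transfer signal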
# Runt-SMMHC FRET: blocks binding of human RUNX1 Runt domain to CBFb-SMMHC. Q01196+Q13951. Cerulean-Runt/Venus-CBFb-SMMHC FRET ratio 530/480, 1 h. inhibition, % at 20 µM. 220,000 tested, 0.74% active;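 active = mean inhibition across duplicate retests at 20 µM reaching about 50%, limit read from the data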;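 also: 0% = DMSO wells and 100% = wells with excess untagged CBFb-SMMHC; inhibitors lower the FRET ratio by blocking Runt binding to CBFb-SMMHC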
# IMP-1 inh-2: blocks IMP-1 metallo-beta-lactamase in VIM-2 selectivity screen; AID 1856; purified IMP-1, nitrocefin hydrolysis, epi-absorbance fluorescence; inhibition, % at 5.6 µM; 1,300 tested, under 10 active; shares compounds with VIM-2 inh; call rule not given here;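 also: 0% = enzyme with vehicle and 100% = vehicle without enzyme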
# VIM-2 FRET inh: inhibits VIM-2 in FRET assay to exclude epi-absorbance artifacts; purified VIM-2, CCF2 FRET substrate hydrolysis; shares compounds with VIM-2 inh; AID 1857; 1,300 tested, 23% active; inhibition, % at 5.6 µM;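 active = inhibition above the mean of all tested compounds plus 3 SD, cut at about 19% in these data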;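 also: 0% = VIM-2 plus DMSO and 100% = no enzyme wells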
# TEM-1 counter: selectivity counter-screen for VIM-2 inhibitors: E. coli TEM-1 inhibitors; shares compounds with VIM-2 inh; Purified TEM-1, nitrocefin hydrolysis, epi-absorbance fluorescence; inhibition, % at 5.6 µM; 1,300 tested, 3% active;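 active = inhibition above that campaign's mean inhibition plus 3 SD, cut at about 0.46% in these data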;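 also: 0% = TEM-1 with DMSO and 100% = TEM-1 with 100 µM potassium clavulanate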
# Target sequence (P62593 whole entry, looked up): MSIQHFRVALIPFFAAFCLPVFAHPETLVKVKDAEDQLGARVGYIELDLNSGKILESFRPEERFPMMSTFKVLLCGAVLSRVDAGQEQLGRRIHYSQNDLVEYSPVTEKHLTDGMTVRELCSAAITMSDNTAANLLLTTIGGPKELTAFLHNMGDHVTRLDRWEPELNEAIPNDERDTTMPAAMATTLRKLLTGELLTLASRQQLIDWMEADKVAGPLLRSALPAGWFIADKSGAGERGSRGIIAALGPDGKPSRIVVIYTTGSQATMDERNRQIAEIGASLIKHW
# VIM-2 inh conf: confirmation of P. aeruginosa VIM-2 metallo-beta-lactamase inhibitors; 1,300 tested, 96% active; AID 2187; shares compounds with VIM-2 inh; inhibition, % at 5.6 µM; purified VIM-2, nitrocefin hydrolysis, epi-absorbance;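 active = inhibition of the VIM-2 beta-lactamase enzyme above about 11% from the earlier first-round screen, limit read from the data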;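 also: 0% = VIM-2 with DMSO and 100% = buffer wells without enzyme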
# * marks the source's active call; other numbers are inactive results; ? = inconclusive; / = not tested or not shown; + = active, no number.
SMILES,RanGTP-Imp inh,IMP-1 inh-1,VIM-2 inh,Runt-CBFb FRET,Runt-SMMHC FRET,IMP-1 inh-2,VIM-2 FRET inh,TEM-1 counter,VIM-2 inh conf
OCCc1ccc(O)c(-n2nc3ccccc3n2)c1,1.3,-0.9,-3.1,/,/,/,/,/,/
COc1ccc(NC(=O)CN(C)S(=O)(=O)c2cnc[nH]2)cc1Cl,4.7,-0.3,0.2,/,/,/,/,/,/
CSc1nc(SCC(N)=O)c2c3c(sc2n1)CN(C)CC3,2.7,0.6,5.8,-2.2,-4.5,/,/,/,/
CCc1nc(N2CCN(C(=O)c3ccco3)CC2)c2oc3ccccc3c2n1,1.4,-0.8,33.5*,-4.5,3.2,-2.5,2.2,-6.5,40.8*
COCC(C)NC(=O)c1cc2cccc([N+](=O)[O-])c2[nH]1 (stereo not given),0.7,-3.6,21.2*,-1.8,-0.6,-3.5,39.1*,-5.3,23.2*
COc1ccc(C(=O)CC2(C(=O)O)CCCCC2)cc1,-1.2,-2.8,-2.8,/,/,/,/,/,/
Cc1c(OCC(=O)NCCN2CCOCC2)ccc2c1oc(=O)c1ccccc12,-2.7,-2.0,27.8*,/,/,-1.8,1.2,-13.1,37.7*
CNCc1cc(Br)c(OCC(=O)Nc2ccccc2OC)c(OC)c1,2.3,-2.2,12.7*,2.6,1.9,-3.5,1.3,-4.1,26.8*
Cc1cccn2c(=O)c3cc(C(=O)NC4CCCC4)sc3nc12,-0.8,-0.3,16.6*,/,/,-2.2,-4.6,-1.8,15.3*
COc1ccc(CCNC(=O)c2cnc3ccccn3c2=O)cc1,-4.6,-5.9,-4.2,-1.4,4.1,/,/,/,/
CC(=O)N1CCN(c2ccc(Nc3ncnc4c3oc3ccccc34)cc2)CC1,-1.4,1.6,69.5*,6.3,-1.0,-3.0,0.0,-2.9,82.3*
CCCCC(Br)C(=O)Nc1ccc(S(=O)(=O)Nc2cc(C)nc(C)n2)cc1 (stereo not given),-0.2,-4.5,-6.9,/,/,/,/,/,/
CN(Cc1ccccc1)CC(O)COc1ccc(CNCc2nccn2C)cc1 (stereo not given),-0.5,-4.2,12.5*,-0.1,-3.9,-4.1,-6.2,-3.8,13.6*
CN(C)CCCNc1ccc(-c2n[nH]c(=O)c3ccccc23)cc1[N+](=O)[O-],-0.8,-3.0,59.2*,/,/,-2.3,1.6,-2.9,68.5*
CN(C)S(=O)(=O)c1cccc(NC(=S)NN=C(Cc2ccccc2)Cc2ccccc2)c1,-4.1,-4.4,15.4*,11.6,15.8,-3.9,1.4,-8.5,3.6
c1ccc2c(c1)oc1c(Nc3ccc(CN4CCOCC4)cc3)ncnc12,-4.2,-0.6,14.7*,1.1,-1.1,-2.9,-1.2,-7.2,24.9*
N#Cc1c(-c2ccc(Cl)cc2)nc2n(c1=O)CCCS2,2.5,-0.9,-0.6,0.1,-2.3,/,/,/,/
CCOCCCNC(=O)c1cc2c(=O)n3cccc(C)c3nc2s1,-0.9,-2.6,16.4*,/,/,-3.3,-6.1,-6.8,30.8*
Cc1c(OCC(=O)NCC(O)c2ccccc2)ccc2c3c(c(=O)oc12)CCC3 (stereo not given),-4.8,-0.4,20.0*,/,/,-2.6,-4.4,-9.4,28.1*
O=C(NCc1ccco1)c1cccnc1Cl,5.0,-2.2,-2.3,-1.1,0.3,/,/,/,/
CCCN(CCC)C(=O)c1cc2c(=O)n3cccc(C)c3nc2s1,-2.5,-2.8,12.5*,/,/,-3.5,-1.7,-4.9,17.4*
O=C(CSc1nnc(-c2cccnc2)o1)Nc1ccccc1F,-1.0,/,/,/,/,/,/,/,/
CCNCC(=O)N1c2ccccc2CCc2ccc(NC(=O)OCC)cc21,0.7,-2.3,-3.8,/,/,/,/,/,/
Nc1nnnn1/N=C/c1ccc(O)cc1,-3.1,-2.2,-3.6,-0.8,-0.4,/,/,/,/
